Experimental data published in ChEMBL document CHEMBL4837222, “Design and synthesis of novel benzothiophene analogs as selective estrogen receptor covalent antagonists against breast cancer” (Eur J Med Chem, 2021).
Calls of active or inactive are those of the source. No cut-off for these calls is given here.

tested on: MCF7; test: Downregulation of ERalpha expression in human MCF7 cells at 0.5 uM incubated for 24 hrs by Western blot assay; type: functional, cell-based; conditions: not given
How it was run: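 MCF-7 cells were kept in phenol red-free DMEM/F12 with 10% serum for 72 h before plating, then treated at 125, 250 and 500 nM for 24 h. Cells were lysed in RIPA buffer, protein was measured by BCA, and equal amounts were run on 10% SDS-PAGE and transferred to PVDF. ERα band intensity was normalized to GAPDH in each repeat.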

SMILES | inhibition
C[C@]12CC[C@@H]3c4ccc(O)cc4C[C@@H](CCCCCCCCC[S+]([O-])CCCC(F)(F)C(F)(F)F)[C@H]3[C@@H]1CC[C@@H]2O (some centres not stated) | inactive

tested on: Ishikawa; test: Antiproliferative activity against human Ishikawa cells assessed as reduction in cell growth incubated for 48 hrs by CCK8 assay; type: functional, cell-based; conditions: not given
How it was run: (§1)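 CCK-8 viability assay. Cells seeded at 4000/well in 10% FBS medium for 24 h, then given compound diluted from DMSO stocks into 2% FBS medium at 100, 50, 25, 12.5, 6.25 and 3.125 µM (0.1% DMSO final). After 48 h, CCK-8 was added (0.5 mg/mL) for 2 h at 37 °C and OD450 read. Triplicates; IC50 fitted from mean viability.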

SMILES | IC50
O=C(CCCNCCOc1ccc(Oc2c(-c3ccc(F)cc3)sc3cc(O)ccc23)cc1)N1CCC1 | > 25 µM
CNC(=O)/C=C/CNCCOc1ccc(Oc2c(-c3ccc(F)cc3)sc3cc(O)ccc23)cc1 | 15.5 µM
O=C(/C=C/CN1CC(Oc2ccc(Oc3c(-c4ccc(F)cc4)sc4cc(O)ccc34)cc2)C1)N1CCCC1 | 9.15 µM
C=C(C)C(=O)NCCOc1ccc(Oc2c(-c3ccc(F)cc3)sc3cc(O)ccc23)cc1 | > 25 µM
C/C=C/C(=O)N1CC(Oc2ccc(Oc3c(-c4ccc(F)cc4)sc4cc(O)ccc34)cc2)C1 | 9.4 µM
O=C(c1ccc(OCCN2CCCCC2)cc1)c1c(-c2ccc(O)cc2)sc2cc(O)ccc12 [RALOXIFENE] | 12.4 µM
C=CC(=O)N1CC(Oc2ccc(Oc3c(-c4ccc(F)cc4)sc4cc(O)ccc34)cc2)C1 | 12.3 µM
CC/C(=C(\c1ccccc1)c1ccc(OCCN(C)C)cc1)c1ccccc1 [TAMOXIFEN] | 16.8 µM
O=C(/C=C/CN1CC(Oc2ccc(Oc3c(-c4ccc(F)cc4)sc4cc(O)ccc34)cc2)C1)N1CCC1 | 5.45 µM
C=CC(=O)NCCOc1ccc(Oc2c(-c3ccc(F)cc3)sc3cc(O)ccc23)cc1 | > 25 µM
C/C=C/C(=O)NCCOc1ccc(Oc2c(-c3ccc(F)cc3)sc3cc(O)ccc23)cc1 | 12.4 µM
CNC(=O)/C=C/CN1CC(Oc2ccc(Oc3c(-c4ccc(F)cc4)sc4cc(O)ccc34)cc2)C1 | > 25 µM
O=C(/C=C/CN1CC(Oc2ccc(Oc3c(-c4ccc(F)cc4)sc4cc(O)ccc34)cc2)C1)N1CCOCC1 | 9.84 µM
CN(C)C(=O)/C=C/CNCCOc1ccc(Oc2c(-c3ccc(F)cc3)sc3cc(O)ccc23)cc1 | 11.9 µM
O=C(/C=C/CNCCOc1ccc(Oc2c(-c3ccc(F)cc3)sc3cc(O)ccc23)cc1)N1CCCCC1 | 8.43 µM
CN(C)C(=O)/C=C/CN1CC(Oc2ccc(Oc3c(-c4ccc(F)cc4)sc4cc(O)ccc34)cc2)C1 | 11.2 µM
O=C(/C=C/CNCCOc1ccc(Oc2c(-c3ccc(F)cc3)sc3cc(O)ccc23)cc1)N1CCCC1 | 11.2 µM
C=C(C)C(=O)N1CC(Oc2ccc(Oc3c(-c4ccc(F)cc4)sc4cc(O)ccc34)cc2)C1 | 14.2 µM
O=C(/C=C/CNCCOc1ccc(Oc2c(-c3ccc(F)cc3)sc3cc(O)ccc23)cc1)N1CCOCC1 | 18.6 µM

tested on: not listed separately; test: Half life in rat liver microsomes; type: ADME, Microsome; conditions: not given

SMILES | half-life
O=C(c1ccc(F)cc1)C1CCN(CCn2c(=O)[nH]c3ccccc3c2=O)CC1 [KETANSERIN] | 18.8 min

tested on: not listed separately; test: Half life in rat plasma; type: ADME, cell-free; conditions: not given

SMILES | half-life
CC(Cc1cccc(C(F)(F)F)c1)NCCOC(=O)c1ccccc1 (configuration not stated) [BENFLUOREX] | 28.3 min

target: T1, Estrogen receptor (Homo sapiens) (UniProt P03372); test: Covalent antagonist activity at ERalpha receptor in human ishikawa cells assessed as suppression of E2-stimulated PGR expression at 0.25 to 10 uM measured after 3 days by RT-PCR analysis; type: cell-based; conditions: filed as antagonist, dose 0.25-10 µM, time 3.0 day
T1 sequence (whole entry): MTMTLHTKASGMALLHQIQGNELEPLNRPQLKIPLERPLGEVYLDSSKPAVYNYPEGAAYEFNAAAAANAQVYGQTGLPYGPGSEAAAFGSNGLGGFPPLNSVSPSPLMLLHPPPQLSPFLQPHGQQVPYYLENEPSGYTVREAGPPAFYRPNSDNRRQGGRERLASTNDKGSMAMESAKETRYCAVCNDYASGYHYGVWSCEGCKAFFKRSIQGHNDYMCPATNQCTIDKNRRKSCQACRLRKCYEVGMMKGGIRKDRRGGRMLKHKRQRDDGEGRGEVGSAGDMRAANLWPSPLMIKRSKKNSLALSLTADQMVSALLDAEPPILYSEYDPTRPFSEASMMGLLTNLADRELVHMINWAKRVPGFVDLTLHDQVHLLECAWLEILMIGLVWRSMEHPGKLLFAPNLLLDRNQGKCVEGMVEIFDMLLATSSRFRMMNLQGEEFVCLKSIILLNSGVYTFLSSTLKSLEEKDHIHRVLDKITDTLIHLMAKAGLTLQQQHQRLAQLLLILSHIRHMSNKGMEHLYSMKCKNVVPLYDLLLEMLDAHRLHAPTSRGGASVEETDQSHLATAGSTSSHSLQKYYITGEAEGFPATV
How it was run: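 Ishikawa cells stimulated with E2 and exposed 3 days to compound at 0.25, 0.5, 1 and 10 µM. PGR mRNA quantified by SYBR Green real-time PCR, normalised to GAPDH, ΔΔCT method.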

SMILES | inhibition
O=C(CCCNCCOc1ccc(Oc2c(-c3ccc(F)cc3)sc3cc(O)ccc23)cc1)N1CCC1 | Active

tested on: not listed separately; test: Intrinsic clearance in rat; type: ADME; conditions: not given

SMILES | CLint scaled
O=C(c1ccc(F)cc1)C1CCN(CCn2c(=O)[nH]c3ccccc3c2=O)CC1 [KETANSERIN] | 132 mL/min/kg

target: T1, Estrogen receptor (Homo sapiens); test: Covalent antagonist activity at ERalpha in human MCF7 cells assessed as decrease in estradiol-induced TFF1 mRNA expression level at 0.25 to 10 uM measured after 24 hrs by RT-PCR analysis; type: cell-based; conditions: filed as antagonist, dose 0.25-10 µM
How it was run: (§2)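 MCF-7 cells stimulated with estradiol, then co-incubated 24 h with compound at 0.25, 0.5, 1 and 10 µM. RNA was reverse-transcribed and GREB1 or TFF1 measured by SYBR Green qPCR: 95 °C 10 min, then 40 cycles of 95 °C 5 s, 60 °C 60 s, 95 °C 15 s. Normalised to GAPDH, ΔΔCT method.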

SMILES | inhibition
O=C(CCCNCCOc1ccc(Oc2c(-c3ccc(F)cc3)sc3cc(O)ccc23)cc1)N1CCC1 | Active

tested on: MCF7; test: Antiproliferative activity against human MCF7 cells assessed as reduction in cell growth incubated for 48 hrs by CCK8 assay; type: functional, cell-based; conditions: MCF7, 48 h; how it was run: as §1

SMILES | IC50
O=C(CCCNCCOc1ccc(Oc2c(-c3ccc(F)cc3)sc3cc(O)ccc23)cc1)N1CCC1 | > 25 µM
CNC(=O)/C=C/CNCCOc1ccc(Oc2c(-c3ccc(F)cc3)sc3cc(O)ccc23)cc1 | 16.1 µM
O=C(/C=C/CN1CC(Oc2ccc(Oc3c(-c4ccc(F)cc4)sc4cc(O)ccc34)cc2)C1)N1CCCC1 | 8.45 µM
C=C(C)C(=O)NCCOc1ccc(Oc2c(-c3ccc(F)cc3)sc3cc(O)ccc23)cc1 | > 25 µM
C/C=C/C(=O)N1CC(Oc2ccc(Oc3c(-c4ccc(F)cc4)sc4cc(O)ccc34)cc2)C1 | 28 µM
O=C(c1ccc(OCCN2CCCCC2)cc1)c1c(-c2ccc(O)cc2)sc2cc(O)ccc12 [RALOXIFENE] | 19.9 µM
C=CC(=O)N1CC(Oc2ccc(Oc3c(-c4ccc(F)cc4)sc4cc(O)ccc34)cc2)C1 | 23.5 µM
O=C(/C=C/CN1CC(Oc2ccc(Oc3c(-c4ccc(F)cc4)sc4cc(O)ccc34)cc2)C1)N1CCC1 | > 25 µM
C=CC(=O)NCCOc1ccc(Oc2c(-c3ccc(F)cc3)sc3cc(O)ccc23)cc1 | 23 µM
C/C=C/C(=O)NCCOc1ccc(Oc2c(-c3ccc(F)cc3)sc3cc(O)ccc23)cc1 | 21.7 µM
CNC(=O)/C=C/CN1CC(Oc2ccc(Oc3c(-c4ccc(F)cc4)sc4cc(O)ccc34)cc2)C1 | > 25 µM
O=C(/C=C/CN1CC(Oc2ccc(Oc3c(-c4ccc(F)cc4)sc4cc(O)ccc34)cc2)C1)N1CCOCC1 | 8.9 µM
CN(C)C(=O)/C=C/CNCCOc1ccc(Oc2c(-c3ccc(F)cc3)sc3cc(O)ccc23)cc1 | 13.8 µM
O=C(/C=C/CNCCOc1ccc(Oc2c(-c3ccc(F)cc3)sc3cc(O)ccc23)cc1)N1CCCCC1 | 16.4 µM
CN(C)C(=O)/C=C/CN1CC(Oc2ccc(Oc3c(-c4ccc(F)cc4)sc4cc(O)ccc34)cc2)C1 | 22.3 µM
O=C(/C=C/CNCCOc1ccc(Oc2c(-c3ccc(F)cc3)sc3cc(O)ccc23)cc1)N1CCCC1 | 7.61 µM
C=C(C)C(=O)N1CC(Oc2ccc(Oc3c(-c4ccc(F)cc4)sc4cc(O)ccc34)cc2)C1 | > 25 µM
O=C(/C=C/CNCCOc1ccc(Oc2c(-c3ccc(F)cc3)sc3cc(O)ccc23)cc1)N1CCOCC1 | 8.24 µM

target: T1, Estrogen receptor (Homo sapiens); test: Covalent antagonist activity at ERalpha in human MCF7 cells assessed as decrease in estradiol-induced GREB1 mRNA expression level at 0.25 to 10 uM measured after 24 hrs by RT-PCR analysis; type: cell-based; conditions: filed as antagonist, dose 0.25-10 µM; how it was run: as §2

SMILES | inhibition
O=C(CCCNCCOc1ccc(Oc2c(-c3ccc(F)cc3)sc3cc(O)ccc23)cc1)N1CCC1 | Active

tested on: MCF7; test: Potency index, ratio of raloxifene IC50 to test compound IC50 for human MCF7 cells assessed as reduction in cell growth incubated for 48 hrs by CCK8 assay; type: functional; conditions: not given

SMILES | Ratio IC50
O=C(/C=C/CN1CC(Oc2ccc(Oc3c(-c4ccc(F)cc4)sc4cc(O)ccc34)cc2)C1)N1CCCC1 | 2
O=C(/C=C/CN1CC(Oc2ccc(Oc3c(-c4ccc(F)cc4)sc4cc(O)ccc34)cc2)C1)N1CCOCC1 | 2

tested on: MDA-MB-231; test: Antiproliferative activity against human MDA-MB-231 cells assessed as reduction in cell growth incubated for 48 hrs by CCK8 assay; type: functional, cell-based; conditions: MDA-MB-231, 48 h; how it was run: as §1

SMILES | IC50
O=C(CCCNCCOc1ccc(Oc2c(-c3ccc(F)cc3)sc3cc(O)ccc23)cc1)N1CCC1 | > 50 µM
CNC(=O)/C=C/CNCCOc1ccc(Oc2c(-c3ccc(F)cc3)sc3cc(O)ccc23)cc1 | > 50 µM
O=C(/C=C/CN1CC(Oc2ccc(Oc3c(-c4ccc(F)cc4)sc4cc(O)ccc34)cc2)C1)N1CCCC1 | > 50 µM
C=C(C)C(=O)NCCOc1ccc(Oc2c(-c3ccc(F)cc3)sc3cc(O)ccc23)cc1 | > 50 µM
C/C=C/C(=O)N1CC(Oc2ccc(Oc3c(-c4ccc(F)cc4)sc4cc(O)ccc34)cc2)C1 | > 50 µM
O=C(c1ccc(OCCN2CCCCC2)cc1)c1c(-c2ccc(O)cc2)sc2cc(O)ccc12 [RALOXIFENE] | > 50 µM
C=CC(=O)N1CC(Oc2ccc(Oc3c(-c4ccc(F)cc4)sc4cc(O)ccc34)cc2)C1 | > 50 µM
CC/C(=C(\c1ccccc1)c1ccc(OCCN(C)C)cc1)c1ccccc1 [TAMOXIFEN] | > 50 µM
O=C(/C=C/CN1CC(Oc2ccc(Oc3c(-c4ccc(F)cc4)sc4cc(O)ccc34)cc2)C1)N1CCC1 | > 50 µM
C=CC(=O)NCCOc1ccc(Oc2c(-c3ccc(F)cc3)sc3cc(O)ccc23)cc1 | > 50 µM
C/C=C/C(=O)NCCOc1ccc(Oc2c(-c3ccc(F)cc3)sc3cc(O)ccc23)cc1 | > 50 µM
CNC(=O)/C=C/CN1CC(Oc2ccc(Oc3c(-c4ccc(F)cc4)sc4cc(O)ccc34)cc2)C1 | > 50 µM
O=C(/C=C/CN1CC(Oc2ccc(Oc3c(-c4ccc(F)cc4)sc4cc(O)ccc34)cc2)C1)N1CCOCC1 | > 50 µM
CN(C)C(=O)/C=C/CNCCOc1ccc(Oc2c(-c3ccc(F)cc3)sc3cc(O)ccc23)cc1 | > 50 µM
O=C(/C=C/CNCCOc1ccc(Oc2c(-c3ccc(F)cc3)sc3cc(O)ccc23)cc1)N1CCCCC1 | > 50 µM
CN(C)C(=O)/C=C/CN1CC(Oc2ccc(Oc3c(-c4ccc(F)cc4)sc4cc(O)ccc34)cc2)C1 | > 50 µM
O=C(/C=C/CNCCOc1ccc(Oc2c(-c3ccc(F)cc3)sc3cc(O)ccc23)cc1)N1CCCC1 | > 50 µM
C=C(C)C(=O)N1CC(Oc2ccc(Oc3c(-c4ccc(F)cc4)sc4cc(O)ccc34)cc2)C1 | > 50 µM
O=C(/C=C/CNCCOc1ccc(Oc2c(-c3ccc(F)cc3)sc3cc(O)ccc23)cc1)N1CCOCC1 | > 50 µM

tested on: Ishikawa; test: Potency index, ratio of raloxifene IC50 to test compound IC50 for human Ishikawa cells assessed as reduction in cell growth incubated for 48 hrs by CCK8 assay; type: functional; conditions: not given

SMILES | Ratio IC50
O=C(/C=C/CN1CC(Oc2ccc(Oc3c(-c4ccc(F)cc4)sc4cc(O)ccc34)cc2)C1)N1CCCC1 | 1.35
O=C(/C=C/CN1CC(Oc2ccc(Oc3c(-c4ccc(F)cc4)sc4cc(O)ccc34)cc2)C1)N1CCOCC1 | 1.26
